V1R ag counter – agonists of human V1a receptor, primary screen, counter-screen for OXTR agonist project, fluorescence, CHO-V1R cells; Fluo-8 calcium fluorescence, agonist mode; 0% DMSO, 100% 3 nM vasopressin; activation, % at 3 µM; Vasopressin V1a receptor (Homo sapiens), P37288; hit rate 0.25% among 320,000;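 active means activation above the mean activation of all tested compounds plus 3 SD, per screening run, cut at about 20% in these data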;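 further: signal is peak over basal fluorescence ratio across a 100 second FLIPR read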
OXTR agonist – human OXTR agonists, primary screen, fluorescence, CHO-OTR cells, Fluo-8 calcium; Oxytocin receptor (Homo sapiens), P30559; AID 2435, 2010; hit rate 0.32% among 320,000; activation, % at 3 µM; Fluo-8 calcium fluorescence; normalized: DMSO 0%, oxytocin 100%;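 active means activation above the mean of all tested compounds plus 3 SD, cutoff set per screening run, cut at about 20% in these data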;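 further: peak over basal fluorescence ratio from a 100 s FLIPR kinetic read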
Target sequence (P30559 whole entry, looked up): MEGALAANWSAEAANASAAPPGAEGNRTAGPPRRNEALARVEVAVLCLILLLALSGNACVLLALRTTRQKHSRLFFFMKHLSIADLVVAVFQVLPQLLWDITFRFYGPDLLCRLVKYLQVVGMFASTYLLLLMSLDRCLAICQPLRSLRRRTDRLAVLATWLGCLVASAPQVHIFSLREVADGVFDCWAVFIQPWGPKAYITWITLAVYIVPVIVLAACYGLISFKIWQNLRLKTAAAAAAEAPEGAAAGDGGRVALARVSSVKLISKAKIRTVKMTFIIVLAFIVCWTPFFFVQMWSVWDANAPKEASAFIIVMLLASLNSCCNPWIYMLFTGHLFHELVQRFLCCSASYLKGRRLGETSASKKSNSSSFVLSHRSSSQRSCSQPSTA
OXTR potentiate – human OXTR potentiators, primary screen, fluorescence, CHO-OTR cells, Fluo-8 calcium; Oxytocin receptor (Homo sapiens), P30559; activation, % at 3 µM; hit rate 0.061% among 320,000; Fluo-8 calcium fluorescence, potentiator mode; 0% = oxytocin EC15, 100% = EC100;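 active means activation above that plate's cutoff, the mean activation of tested compounds plus 3 SD, cut at about 6.6% in these data, passing the limit was not always enough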;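 further: 100% uses oxytocin at 75 nM as the full agonist control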
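assay system = CHO-OTR cells, human receptor | schedule = compound 6 min at room temperature before oxytocin, 100 s read | detection = Fluo-8 intracellular calcium fluorescence, ex 470-495, em 515-575 nm | evaluation = normalized max/min fluorescence ratio, % activation | control set = EC15 oxytocin alone as 0%, 75 nM oxytocin (EC100) as 100%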
TAAR1 agonist – human TAAR1 agonists, primary screen, Fluo-8 calcium fluorescence, CHO RD-HGA16 cells. hit rate 0.99% among 360,000. vehicle wells 0%, saturating PEA agonist 100%. activation, % at 3 µM. Trace amine-associated receptor 1 (Homo sapiens), Q96RJ0;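 active means activation above the mean activation of all test compounds in the run plus 3 SD, cut at about 38% in these data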
Target sequence (Q96RJ0 whole entry, looked up): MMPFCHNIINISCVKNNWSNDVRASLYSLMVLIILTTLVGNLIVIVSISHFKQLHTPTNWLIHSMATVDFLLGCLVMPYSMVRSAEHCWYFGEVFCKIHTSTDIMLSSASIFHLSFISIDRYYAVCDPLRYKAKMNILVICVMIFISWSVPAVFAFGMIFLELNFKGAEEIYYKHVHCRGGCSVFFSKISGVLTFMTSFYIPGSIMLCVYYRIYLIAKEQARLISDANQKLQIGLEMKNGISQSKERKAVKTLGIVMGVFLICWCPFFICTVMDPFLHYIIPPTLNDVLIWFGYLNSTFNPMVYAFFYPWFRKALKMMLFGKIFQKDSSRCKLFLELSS
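System: CHO RD-HGA16 cells carrying human TAAR1 plus Gα16; Incubation: 17-24 h seeding, 75 min 37 °C dye, 30 min RT; Measured by: Fluo-8 fluorescence, 5 s baseline then 140 s kinetic read; Control set: DMSO and PEA EC100; Replication: single well for each compound.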
TAAR1 antagonist – human TAAR1 antagonists, primary screen, Fluo-8 calcium fluorescence, CHO RD-HGA16 cells | Trace amine-associated receptor 1 (Homo sapiens), Q96RJ0 | antagonist | inhibition, % at 3 µM | hit rate 1.5% among 360,000;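 active means inhibition above a per-plate cutoff, the mean inhibition of test compounds on that plate plus 3 SD, cut at about 49% in these data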;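 further: 0% = DMSO plus EC80 beta-PEA response and 100% = DMSO alone without agonist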
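Test system – hTAAR1-expressing CHO RD-HGA16 cells, Gα16-coupled · Also added – β-PEA at EC80 concentration, post-compound challenge · Compound – 3 µM, single point · Incubation – dye loading 75 min at 37 °C, then 30 min room temperature · Measured by – Fluo-8 intracellular calcium dye fluorescence, real-time kinetic reads · Benchmarks – vehicle and agonist controls · Replicates – singlicate, one well per test compound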
TAAR1 ag conf – human TAAR1 agonists, retest of hits, confirmation, Fluo-8 calcium fluorescence, CHO RD-HGA16 cells; scaled: DMSO 0%, maximal phenethylamine 100%; activation, % at 3 µM; AID 651783, 2012; shares compounds with TAAR1 agonist; hit rate 82% among 2,400;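 active means activation above a cutoff set at the run's mean compound activation plus 3 SD, cut at about 39% in these data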
Ga16 ag counter – nonselective calcium mobilization agonists, CHO-Ga16 cells, counter-screen for hTAAR1 agonist project, cell-based, fluorescence, CHO-Ga16 parental line; Fluo-8 calcium fluorescence; normalized to maximal ATP response, DMSO zero; shares compounds with TAAR1 agonist; AID 651787, 2012; activation, % at 3 µM; hit rate 50% among 2,400;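 active means activation above the run cutoff, the mean activation over all tested wells plus 3 SD, cut at about 12% in these data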;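 further: 0% = DMSO wells and 100% = maximal ATP response on the peak over basal ratio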
TAAR1 desensitize – TAAR1 desensitization by agonist hits, confirmation, counter-screen for TAAR1 agonist project, cell-based, fluorescence, tachyphylaxis | shares compounds with TAAR1 agonist | CHO RD-HGA16 hTAAR1, Fluo-8 calcium, beta-PEA response inhibition | inhibition, % at 3 µM | hit rate 46% among 2,400 | AID 651951, 2012;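 active means inhibition above the run cutoff, the mean inhibition of all test compounds plus 3 SD, cut at about 49% in these data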;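 further: beta-PEA stimulus applied at its EC80; loss of beta-PEA calcium signal after compound pretreatment read as receptor desensitization; 0% = DMSO with beta-PEA at EC80 and 100% = DMSO alone without agonist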
Ga16 nonsel ant – inhibition of ATP-evoked calcium response in CHO-Ga16 cells, counter-screen for TAAR1 agonist project, cell-based, fluorescence. shares compounds with TAAR1 agonist. CHO-Ga16 ATP-induced calcium, Fluo-8 fluorescence. inhibition, % at 3 µM. hit rate 39% among 2,400;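 active means inhibition above the plate's mean compound inhibition plus 3 SD, computed per plate, cut at about 22% in these data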;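 further: 0% = EC80 ATP with DMSO and 100% = DMSO wells without ATP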
Active calls of the source: *. Hits are enriched below; roughly 2.3% of the tested compounds scored in any of these assays.

Results for COC(=O)C1=C(c2ccc(F)cc2OCc2ccccc2)C[C@@H]2CC[C@H]1N2C(=O)N1CCCC1 ?
V1R ag counter: -2; OXTR agonist: -2; OXTR potentiate: 1; TAAR1 agonist: 26; TAAR1 antagonist: 26

What do the screens show for `O=c1cc(C(F)(F)F)c2cc3c4c(c2o1)CCCN4CCC3`?
V1R ag counter: 152*; OXTR agonist: 169*; OXTR potentiate: -18; TAAR1 agonist: 195*; TAAR1 antagonist: 95*; TAAR1 ag conf: 89*; Ga16 ag counter: 112*; TAAR1 desensitize: 70*; Ga16 nonsel ant: 75*

Results for O=c1c2ccccc2nc(-c2cccs2)n1-c1ccccc1 ?
V1R ag counter: -1; OXTR agonist: -2; OXTR potentiate: -2; TAAR1 agonist: 7; TAAR1 antagonist: -18

Results for O=c1c(C=NCc2cccs2)c(O)n(C2CCCCC2)c(=O)n1C1CCCCC1 ?
V1R ag counter: 0; OXTR agonist: 0; OXTR potentiate: -10; TAAR1 agonist: -3; TAAR1 antagonist: -2

How did COc1ccc2[nH]c(C)c(CCNCc3cc(OC)c(OC)c(OC)c3)c2c1 do in these assays?
V1R ag counter: 0; OXTR agonist: 1; OXTR potentiate: -21; TAAR1 agonist: 2; TAAR1 antagonist: 9

Results for COc1ccc2[nH]c(C)c(CCNCc3cccnc3)c2c1 ?
V1R ag counter: 2; OXTR agonist: 1; OXTR potentiate: -4; TAAR1 agonist: 10; TAAR1 antagonist: -4

Results for CCOc1ccc(NC(=O)c2c(C)nn(Cc3ccccc3)c2Cl)cc1 ?
V1R ag counter: 4; OXTR agonist: 0; OXTR potentiate: -3; TAAR1 agonist: 54*; TAAR1 antagonist: 64*; TAAR1 ag conf: 79*; Ga16 ag counter: 43*; TAAR1 desensitize: 76*; Ga16 nonsel ant: 46*

How did CN1C(=O)C(=CN2CCN(C(=O)c3ccco3)CC2)C(=O)N(C)C1=S do in these assays?
V1R ag counter: -1; OXTR agonist: 0; OXTR potentiate: -6; TAAR1 agonist: 53*; TAAR1 antagonist: -9; TAAR1 ag conf: 75*; Ga16 ag counter: 6; TAAR1 desensitize: 21; Ga16 nonsel ant: -1

How did O=[N+]([O-])c1ccc(CNCCc2ccccc2)cc1 do in these assays?
V1R ag counter: 0; OXTR agonist: 1; OXTR potentiate: -6; TAAR1 agonist: 65*; TAAR1 antagonist: -7; TAAR1 ag conf: 64*; Ga16 ag counter: 2; TAAR1 desensitize: 27; Ga16 nonsel ant: 9

How did CCOc1ccc(Cl)cc1CNCCc1ccccc1F do in these assays?
V1R ag counter: 4; OXTR agonist: 3; OXTR potentiate: -5; TAAR1 agonist: 0; TAAR1 antagonist: 0

How did N#CC1c2ccccc2-n2nncc2CN1Cc1cc(Cl)cc(Cl)c1 (stereo not given) do in these assays?
TAAR1 agonist: 4; TAAR1 antagonist: 7

What do the screens show for `COc1ccc(CCNC(=O)c2c(N)n(CCN3CCOCC3)c3nc4ccccc4nc23)cc1`?
V1R ag counter: -1; OXTR agonist: 0; OXTR potentiate: -18; TAAR1 agonist: 16; TAAR1 antagonist: 48

What do the screens show for `O=C(NCCN1CCC2(CC1)C(=O)NCN2c1ccccc1)c1ccc(Cl)c(Cl)c1`?
TAAR1 agonist: 113*; TAAR1 antagonist: 106*; TAAR1 ag conf: 124*; Ga16 ag counter: 95*; TAAR1 desensitize: 107*; Ga16 nonsel ant: 103*

How did CCOC(=O)c1cc2c(cn1)[C@H](CCO)NC2 do in these assays?
TAAR1 agonist: 3; TAAR1 antagonist: -11

Results for O=[N+]([O-])c1ccc(NCc2ccccc2)c2nonc12 ?
V1R ag counter: 692*; OXTR agonist: 693*; OXTR potentiate: -17; TAAR1 agonist: 954*; TAAR1 antagonist: 107*; TAAR1 ag conf: 496*; Ga16 ag counter: 650*; TAAR1 desensitize: 105*; Ga16 nonsel ant: 103*

How did Nc1c(C(=O)NCCc2ccccc2)c2nc3ccccc3nc2n1CCN1CCOCC1 do in these assays?
V1R ag counter: 6; OXTR agonist: 9; OXTR potentiate: -12; TAAR1 agonist: 71*; TAAR1 antagonist: 74*; TAAR1 ag conf: 32; Ga16 ag counter: 13*; TAAR1 desensitize: 47; Ga16 nonsel ant: 43*

What do the screens show for `c1ccc(Cc2cnc(N3CCNCC3)nc2)cc1`?
TAAR1 agonist: 45*; TAAR1 antagonist: -18; TAAR1 ag conf: 58*; Ga16 ag counter: 0; TAAR1 desensitize: 19; Ga16 nonsel ant: 5

What do the screens show for `Cc1ccc(/C=C2/Sc3ccc(C(=O)N4CCC5(CC4)OCCO5)cc3NC2=O)cc1`?
V1R ag counter: 2; OXTR agonist: 1; OXTR potentiate: -4; TAAR1 agonist: -1; TAAR1 antagonist: -4

What do the screens show for `COc1ccc(-n2c(=S)[nH]c3ccc(C)cc3c2=O)cc1`?
TAAR1 agonist: 7; TAAR1 antagonist: 7

Results for CC(C)(C)c1cc(O)ccc1O ?
TAAR1 agonist: 4; TAAR1 antagonist: -12

How did COc1ccc(CNCCc2ccc3c(c2)OCO3)cc1Br do in these assays?
V1R ag counter: 5; OXTR agonist: 3; OXTR potentiate: -7; TAAR1 agonist: 8; TAAR1 antagonist: 1

How did CCC(=NCCc1ccccc1)c1c(O)n(C)c(=O)n(C)c1=O do in these assays?
V1R ag counter: 9; OXTR agonist: 6; OXTR potentiate: -12; TAAR1 agonist: 62*; TAAR1 antagonist: -3; TAAR1 ag conf: 61*; Ga16 ag counter: 10; TAAR1 desensitize: 40; Ga16 nonsel ant: 32*
